Measured values taken from ChEMBL document CHEMBL4732136, “Synthesis, Tumor Specificity, and Photosensitizing Efficacy of Erlotinib-Conjugated Chlorins and Bacteriochlorins: Identification of a Highly Effective Candidate for Photodynamic Therapy of Cancer” (J Med Chem, 2021).

Key:
[1] = Drug uptake in human HN-143 cells assessed as increase in drug retention retention at 3 uM in medium with 10% FBS incubated for 5 hrs followed by 40 hrs chase period by inverted fluorescence microscopic analysis; type: ADME, cell-based; conditions: hn-143, 5 h
In short: (§1)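 Five-day co-cultures of HN-143 tumor epithelial cells and HN-166 tumor fibroblasts, both primary head & neck tumor cultures grown on collagen-1 under selective media. PS in 10% FBS medium for 5 h, then 40 h chase without PS. Phase-contrast and fluorescence images taken at 100X with 500 ms exposure; signal normalized to recording time and cell number.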

UMUC3 = test: Photodynamic antitumor activity against human UMUC3 cells xenografted in SCID mouse assessed as tumor retention at 0.25 micromol/kg, iv pretreated with compound followed by light irradiation at a dose of 135 J/cm2 and 75 mW/cm2 measured at day 60 post dose relative to control; type: functional; conditions: dose 0.25 µmol/kg; time 60 day
In short: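 UMUC3-bearing female SCID mice given iv PS in 1% Tween80/5% dextrose. Mice restrained and tumors irradiated at 665 nm, 135 J/cm² over 30 min at 75 mW/cm², at the time of maximal tumor uptake. Tumor regrowth measured daily for 60 days; mice euthanized above 400 mm³. Cure plotted as survival curves and compared by log-rank (Mantel-Cox) test.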

[2] = Drug uptake in liver of SCID mouse xenografted with human UMUC3 cells at 0.125 micromol/kg, iv pretreated with compound followed by light irradiation at a dose of 135 J/cm2 and 75 mW/cm2 measured after 2 to 24 hrs by IVIS analysis; type: ADME, organism-based; conditions: in vivo, time 2-24 hrs, dose 0.125 µmol/kg
In short: (§2)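 Female SCID mice with UMUC3 flank/shoulder tumors, 3 per group. PS in 1% Tween80/5% dextrose given iv at 0.47, 0.25 or 0.125 μmol/kg. Whole-body fluorescence imaging by IVIS at several times after injection; average radiant efficiency measured in tumor, liver and skin.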

[3] = Drug uptake in human HN-166 cells assessed as increase in drug retention retention at 3 uM in medium with 10% FBS incubated for 5 hrs followed by 40 hrs chase period by inverted fluorescence microscopic analysis; type: ADME, cell-based; conditions: hn-166, 5 h; in short: as §1
[4] = Drug uptake in human FaDu clone 49 cells assessed as increase in drug retention at 1.6 uM in RPMI medium with 10% FBS followed by 48 hrs chase period by inverted fluorescence microscopic analysis
[5] = Drug uptake in tumor of SCID mouse xenografted with human FaDu cells at 0.47 to 0.125 micromol/kg, iv pretreated with compound followed by light irradiation at a dose of 135 J/cm2 and 75 mW/cm2 and measured at 24 hrs by IVIS analysis; type: ADME, organism-based, Neoplasm; conditions: in vivo, dose 0.47-0.125 µmol/kg
In short: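 Female SCID mice bearing FaDu tumors 4–5 mm in diameter, 3 per group. PS in 1% Tween80/5% dextrose given iv at 0.47, 0.25 or 0.125 μmol/kg. IVIS whole-body fluorescence imaged at several time points; average radiant efficiency measured in tumor, liver and skin.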

[6] = Drug uptake in skin of SCID mouse xenografted with human UMUC3 cells at 0.25 micromol/kg, iv pretreated with compound followed by light irradiation at a dose of 135 J/cm2 and 75 mW/cm2 measured after 2 to 8 hrs by IVIS analysis; type: ADME, organism-based, Skin of body; conditions: in vivo, time 2-8 hrs, dose 0.25 µmol/kg; in short: as §2
FaDu = test: Photosensitizing activity in human FaDu cells assessed as reduction in cell viability pretreated with compound for 24 hrs followed by light irradiation at 1 J/cm2 and measured after 48 hrs by MTT assay; type: functional, cell-based; conditions: light or radiation study
In short: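 Cells seeded at 0.01–0.05 x 10⁶ cells/ml; PS added 24 h after plating, top dose 1600 nM with 2-fold serial dilutions. Plates given 0 or 1 J/cm² light. MTT added 48 h later, formazan dissolved in DMSO, absorbance at 570 nm; IC50 from curve fitting.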

[7] = Drug uptake in liver of SCID mouse xenografted with human UMUC3 cells at 0.25 micromol/kg, iv pretreated with compound followed by light irradiation at a dose of 135 J/cm2 and 75 mW/cm2 measured after 2 to 8 hrs by IVIS analysis; type: ADME, organism-based; conditions: in vivo, time 2-8 hrs, dose 0.25 µmol/kg; in short: as §2
HN-85-1-3 = test: Photodynamic therapy in human HN-85-1-3 cells assessed as induction of STAT3 cross-linking treated with compound followed by diode laser irradiation at 3 J/cm2 by immunoblot analysis; type: functional, cell-based
In short: (§3)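 Primary HN-85-1-3 tumor epithelial cells loaded with graded PS doses; uptake quantified by fluorescence before light. Dishes irradiated at 37°C with 665 nm diode laser, 6 mW/cm², 3 J/cm² total. Cells lysed in RIPA immediately after light; STAT3 crosslinking and EGFR analysed by SDS-PAGE immunoblot.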

[8] = Drug uptake in human HN-85-1-3 cells assessed as photoreactivation by measuring fluorescence when irradiated with diode laser at 3J/cm2 by inverted fluorescence microscopic analysis (reference value: 0 FU); type: cell-based; in short: as §3
[9] = Drug uptake in skin of SCID mouse xenografted with human UMUC3 cells at 0.125 micromol/kg, iv pretreated with compound followed by light irradiation at a dose of 135 J/cm2 and 75 mW/cm2 measured after 2 to 24 hrs by IVIS analysis; type: ADME, organism-based, Skin of body; conditions: in vivo, time 2-24 hrs, dose 0.125 µmol/kg; in short: as §2
[10] = Drug uptake in liver of iv dosed SCID mouse xenografted with human UMUC3 cells by fluorescence imaging analysis; type: ADME, organism-based; conditions: in vivo
[11] = Drug uptake in tumor of SCID mouse xenografted with human UMUC3 cells at 0.125 micromol/kg, iv pretreated with compound followed by light irradiation at a dose of 135 J/cm2 and 75 mW/cm2 measured after 2 to 24 hrs by IVIS analysis; type: ADME, organism-based, Neoplasm; conditions: in vivo, time 2-24 hrs, dose 0.125 µmol/kg; in short: as §2

Q: What does the source list for `CCC1=C(C)c2cc3[nH]c(cc4nc(c5c6[nH]c(cc1n2)c(C)c6C(=O)C5)[C@@H](CCC(=O)OC)[C@@H]4C)c(C)c3C(C)OCc1cccc(C#Cc2cccc(Nc3ncnc4cc(OCCOC)c(OCCOC)cc34)c2)c1` (some centres undefined)?
A: Drug uptake [1]: Active; Activity (UMUC3): 50%; Drug uptake [2]: Active; Drug uptake [3]: Active; Drug uptake [4]: Active; Drug uptake [5]: Active; Drug uptake [6]: Active; IC50 (FaDu): 35.5 nM; Drug uptake [7]: Active; Activity (HN-85-1-3): Dose-dependent effect; Activity [8]: 9 FU; Drug uptake [9]: Active; Drug uptake [10]: Active; Drug uptake [11]: Active
